Measured values collected from several papers.
pEC50, pIC50: −log10 of the molar value.

CC1CCN(C(=O)/C=C/c2nn(CC3CCCC3)c3ncnc(N)c23)CC1  pEC50 (OE33; cell growth or viability, resazurin; 5 days): < 4.52
O=C(Nc1ccccc1)Nc1ccc(C(F)(F)F)cc1  pIC50 (LAD2; degranulation): 5.08
Nc1ncnc2c1c(/C=C/C(=O)N1CCCC1)nn2CC1CCCC1  pEC50 (OE33; cell growth or viability, resazurin; 5 days): < 4.52
CC(=O)c1nn(-c2ccc(C)cc2)/c(=N/N=C(\C)c2ccc(NC(=O)c3ccccc3)cc2)s1  viability (HepG2; cell growth or viability, MTT; 0.312 µM): 5.09%
CC(=NNC(=O)c1ccccc1O)c1ccc(Nc2nnc(-c3ccc(Cl)cc3)c3ccccc23)cc1  cell death (HepG2; cell growth or viability, MTT; 5 µM): 84.2%
CN(C)C1CCN(C(=O)/C=C/c2nn(CC3CCCC3)c3ncnc(N)c23)CC1  pEC50 (OE33; cell growth or viability, resazurin; 5 days): < 4.52
O=C(Nc1ccc(Oc2nnc(-c3ccc(Cl)cc3)c3ccccc23)cc1)c1cccc([N+](=O)[O-])c1  cell death (HepG2; cell growth or viability, MTT; 2.5 µM): 96.4%
CNc1ncc2c(/C=C/C(=O)N3CCC(OC)CC3)nn(CC(C)(C)C)c2n1  pEC50 (OE33; cell growth or viability, resazurin; 5 days): < 4.52
CC(C)(C)c1cnc(CSc2cnc(NC(=O)C3CCN(C(=O)CCCSc4cccc5c4C(=O)N(C4CCC(=O)NC4=O)C5=O)CC3)s2)o1 (stereo not drawn)  viability (HH; cell growth or viability, CCK-8; 0.1 µM): 98%
C=CC(=O)NC1CCN(c2ncc3ncnc(Nc4ccc(Oc5ccc6c(c5)ncn6C)c(C)c4)c3n2)CC1  pEC50 (DMS-273; cell growth or viability): 6.47
CC(C)(C)c1cnc(CSc2cnc(NC(=O)C3CCN(CCCCCSc4cccc5c4CN(C4CCC(=O)NC4=O)C5=O)CC3)s2)o1 (stereo not drawn)  viability (HH; cell growth or viability, CCK-8; 1 nM): 96.6%
CNc1ncc2c(/C=C/C(=O)N3CCC(OC)CC3)nn(Cc3ccc(OC)cc3)c2n1  pEC50 (OE33; cell growth or viability, resazurin; 5 days): 5.79
CC(=O)Nc1ccc(Oc2nnc(-c3ccc(Cl)cc3)c3ccccc23)cc1  cell death (HepG2; cell growth or viability, MTT; 5 µM): 93.5%
CCOC(=O)c1nn(-c2cccc(Cl)c2)/c(=N/N=C(\C)c2ccc(NC(=O)c3ccc(Cl)cc3)cc2)s1  viability (HepG2; cell growth or viability, MTT; 1.25 µM): 2.59%
Cc1cc(C)n(C(C(=O)OC(C)C)n2nc(C)cc2C)n1  pIC50 (A-431; cell growth or viability, MTT; 72 h): < 4.30
CC(C)(C)c1cnc(CSc2cnc(NC(=O)C3CCN(CCCCCCCSc4cccc5c4C(=O)N(C4CCC(=O)NC4=O)C5=O)CC3)s2)o1 (stereo not drawn)  viability (HH; cell growth or viability, CCK-8; 0.1 µM): 92.7%
O=C(Nc1ccccc1)Nc1cc(Br)cc(C(F)(F)F)c1  pIC50 (LAD2; degranulation): 5.10
COC(=O)/C=C/c1nn(CC2CCCC2)c2ncnc(N)c12  pEC50 (OE33; cell growth or viability, resazurin; 5 days): < 4.52
CC(=NNC(=S)Nc1ccccc1)c1ccc(Nc2nnc(-c3ccc(Cl)cc3)c3ccccc23)cc1  cell death (HepG2; cell growth or viability, MTT; 10 µM): 95.7%
CCOC1CCN(C(=O)/C=C/c2nn(Cc3cccc(C)c3)c3nc(NC)ncc23)CC1  pEC50 (OE33; cell growth or viability, resazurin; 5 days): 5.64
CC(=O)c1nn(-c2ccccc2Cl)/c(=N/N=C(\C)c2ccc(NC(=O)c3ccccc3)cc2)s1  viability (HepG2; cell growth or viability, MTT; 0.156 µM): 30.2%
O=C(Nc1ccc([N+](=O)[O-])cc1)Nc1cccc(C(F)(F)F)c1  pIC50 (LAD2; degranulation): 6.12
CC(C)(C)c1cnc(CSc2cnc(NC(=O)C3CCN(CCCCCCCCSc4cccc5c4C(=O)N(C4CCC(=O)NC4=O)C5=O)CC3)s2)o1 (stereo not drawn)  viability (HH; cell growth or viability, CCK-8; 0.2 µM): 10.7%
CNc1ncc2c(/C=C/C(=O)N3CCC(OC)CC3)nn(Cc3ccccc3OC)c2n1  pEC50 (OE33; cell growth or viability, resazurin; 5 days): 5.11
CCOC(=O)c1nn(-c2cccc(Cl)c2)/c(=N/N=C(\C)c2ccc(NC(=O)c3ccccc3)cc2)s1  viability (HepG2; cell growth or viability, MTT; 1.25 µM): 2.72%
CC(=NNC(=O)c1cccnc1)c1ccc(Nc2nnc(-c3ccc(Cl)cc3)c3ccccc23)cc1  cell death (HepG2; cell growth or viability, MTT; 1.25 µM): 88.1%
O=C(Nc1cccc([N+](=O)[O-])c1)Nc1cccc(C(F)(F)F)c1  pIC50 (LAD2; degranulation): 6.55
CC(C)(C)c1cnc(CSc2cnc(NC(=O)C3CCN(C(=O)COCCOCCSc4cccc5c4C(=O)N(C4CCC(=O)NC4=O)C5=O)CC3)s2)o1 (stereo not drawn)  viability (HH; cell growth or viability, CCK-8; 0.25 µM): 92.9%
CC(=NNC(=O)c1ccccc1Br)c1ccc(Nc2nnc(-c3ccc(Cl)cc3)c3ccccc23)cc1  cell death (HepG2; cell growth or viability, MTT; 5 µM): 95.6%
CC(C)(C)c1cnc(CSc2cnc(NC(=O)C3CCN(CCCCCCCCSc4cccc5c4CN(C4CCC(=O)NC4=O)C5=O)CC3)s2)o1 (stereo not drawn)  viability (HH; cell growth or viability, CCK-8; 0.2 µM): 0%
O=C(Nc1ccccc1)Nc1ccc(Oc2nnc(-c3ccc(Cl)cc3)c3ccccc23)cc1  cell death (HepG2; cell growth or viability, MTT; 0.625 µM): 94.7%
CC(C)(C)c1cnc(CSc2cnc(NC(=O)C3CCN(CCCCSc4cccc5c4C(=O)N(C4CCC(=O)NC4=O)C5=O)CC3)s2)o1 (stereo not drawn)  viability (HH; cell growth or viability, CCK-8; 0.15 µM): 36.9%
Cc1sc2c(c1C)C(c1ccc(Cl)cc1)=N[C@@H](CC(=O)NCCCCCCCCNC(=O)COc1cccc3c1C(=O)N(C1CCC(=O)NC1=O)C3=O)c1nnc(C)n1-2 (stereo partly drawn)  pIC50 (Ramos; cell growth or viability, ATP luminescence; 72 h): 7.92
